Measured values from ChEMBL document CHEMBL5058577, “EUbOPEN Chemogenomics Library 2 (Multiplex)” (2022).

Tested on: U2OS
Experiment: Multiplex assay against U2OS
Assay type: toxicity, cell-based
Settings: human
In short: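 Live cells were stained at seeding with Hoechst33342, BioTracker Green Microtubule Cytoskeleton Dye, MitoTracker Red and Annexin V Alexa Fluor 680. Following compound addition, they were imaged on a CQ1 microscope at 37°C and 5% CO2 and gated by CellPathfinder machine learning into Hoechst high-intensity objects or normal cells, with normal cells split into healthy, pyknosed or fragmented nuclei and pyknosed cells into mitotic or apoptotic. Tubulin, mitochondrial-mass and membrane-permeability phenotypes are per cents of healthy-nucleus cells.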

[1] = 12 h, 1 µM, compound concentration 1 uM, replicate 1
[2] = 12 h, 1 µM, compound concentration 1 uM, replicate 2
[3] = 12 h, 10 µM, compound concentration 10 uM, replicate 1
[4] = 12 h, 10 µM, compound concentration 10 uM, replicate 2
[5] = 24 h, 1 µM, compound concentration 1 uM, replicate 1
[6] = 24 h, 1 µM, compound concentration 1 uM, replicate 2
[7] = 24 h, 10 µM, compound concentration 10 uM, replicate 1
[8] = 24 h, 10 µM, compound concentration 10 uM, replicate 2
[9] = 48 h, 1 µM, compound concentration 1 uM, replicate 1
[10] = 48 h, 1 µM, compound concentration 1 uM, replicate 2
[11] = 48 h, 10 µM, compound concentration 10 uM, replicate 1
[12] = 48 h, 10 µM, compound concentration 10 uM, replicate 2

Cc1cc(NC(=O)NCCN2CCC(O)(Cc3ccccc3)CC2)c2ccccc2n1 [PALOSURAN] was tested, and the “Population Apoptotic (%)” value [1] was 80%, the “Population Fragmented Nuclei (%)” value [1] was 27% and the “Population Healthy Nuclei (%)” value [1] was 65%. The “Population Hoechst High Intensity Objects (%)” value [1] was 1%, the “Population Membrane Permeable-Phenotype (%)” value [1] was 4% and the “Population Mitochondria Different-Phenotype (%)” value [1] was 2%. The “Population Mitotic Cells (%)” value [1] was 20%, the “Population Normal (%)” value [1] was 98% and the “Population Pyknosed Nuclei (%)” value [1] was 6%. The “Population Tubulin-Different-Phenotype (%)” value [1] was 1%, the “Total Cell Count” value [1] was 220 and the “Population Apoptotic (%)” value [2] was 71%. For the same compound, the “Population Fragmented Nuclei (%)” value [2] was 19%, the “Population Healthy Nuclei (%)” value [2] was 71% and the “Population Hoechst High Intensity Objects (%)” value [2] was 0%. For the same compound, the “Population Membrane Permeable-Phenotype (%)” value [2] was 2%, the “Population Mitochondria Different-Phenotype (%)” value [2] was 0% and the “Population Mitotic Cells (%)” value [2] was 28%. The “Population Normal (%)” value [2] was 100%, the “Population Pyknosed Nuclei (%)” value [2] was 9% and the “Total Cell Count” value [2] was 145. The “Population Apoptotic (%)” value [3] was 72%, the “Population Fragmented Nuclei (%)” value [3] was 30% and the “Population Healthy Nuclei (%)” value [3] was 59%. The “Population Hoechst High Intensity Objects (%)” value [3] was 3%, the “Population Membrane Permeable-Phenotype (%)” value [3] was 6% and the “Population Mitochondria Different-Phenotype (%)” value [3] was 1%. The “Population Mitotic Cells (%)” value [3] was 28%, the “Population Normal (%)” value [3] was 96% and the “Population Pyknosed Nuclei (%)” value [3] was 9%. The “Population Tubulin-Different-Phenotype (%)” value [3] was 1%, the “Total Cell Count” value [3] was 266 and the “Population Apoptotic (%)” value [4] was 66%. For the same compound, the “Population Fragmented Nuclei (%)” value [4] was 17%, the “Population Healthy Nuclei (%)” value [4] was 70% and the “Population Membrane Permeable-Phenotype (%)” value [4] was 12%. For the same compound, the “Population Mitochondria Different-Phenotype (%)” value [4] was 2%, the “Population Mitotic Cells (%)” value [4] was 33% and the “Population Pyknosed Nuclei (%)” value [4] was 11%. The “Population Tubulin-Different-Phenotype (%)” value [4] was 8%, the “Total Cell Count” value [4] was 107 and the “Population Apoptotic (%)” value [5] was 94%. For the same compound, the “Population Fragmented Nuclei (%)” value [5] was 26%, the “Population Healthy Nuclei (%)” value [5] was 66% and the “Population Hoechst High Intensity Objects (%)” value [5] was 1%. The “Population Membrane Permeable-Phenotype (%)” value [5] was 3%, the “Population Mitochondria Different-Phenotype (%)” value [5] was 3% and the “Population Mitotic Cells (%)” value [5] was 5%. For the same compound, the “Population Normal (%)” value [5] was 98%, the “Population Pyknosed Nuclei (%)” value [5] was 6% and the “Population Tubulin-Different-Phenotype (%)” value [5] was 2%. For the same compound, the “Total Cell Count” value [5] was 276, the “Population Apoptotic (%)” value [6] was 66% and the “Population Fragmented Nuclei (%)” value [6] was 17%. For the same compound, the “Population Healthy Nuclei (%)” value [6] was 74%, the “Population Membrane Permeable-Phenotype (%)” value [6] was 7% and the “Population Mitochondria Different-Phenotype (%)” value [6] was 7%. The “Population Mitotic Cells (%)” value [6] was 33%, the “Population Pyknosed Nuclei (%)” value [6] was 8% and the “Population Tubulin-Different-Phenotype (%)” value [6] was 3%. For the same compound, the “Total Cell Count” value [6] was 173, the “Population Apoptotic (%)” value [7] was 92% and the “Population Fragmented Nuclei (%)” value [7] was 26%. The “Population Healthy Nuclei (%)” value [7] was 65%, the “Population Hoechst High Intensity Objects (%)” value [7] was 3% and the “Population Membrane Permeable-Phenotype (%)” value [7] was 4%. For the same compound, the “Population Mitochondria Different-Phenotype (%)” value [7] was 0%, the “Population Mitotic Cells (%)” value [7] was 8% and the “Population Normal (%)” value [7] was 96%. For the same compound, the “Population Pyknosed Nuclei (%)” value [7] was 8%, the “Population Tubulin-Different-Phenotype (%)” value [7] was 2% and the “Total Cell Count” value [7] was 297. For the same compound, the “Population Apoptotic (%)” value [8] was 75%, the “Population Fragmented Nuclei (%)” value [8] was 19% and the “Population Healthy Nuclei (%)” value [8] was 74%. For the same compound, the “Population Membrane Permeable-Phenotype (%)” value [8] was 11%, the “Population Mitochondria Different-Phenotype (%)” value [8] was 1% and the “Population Mitotic Cells (%)” value [8] was 25%. For the same compound, the “Population Pyknosed Nuclei (%)” value [8] was 6%, the “Population Tubulin-Different-Phenotype (%)” value [8] was 5% and the “Total Cell Count” value [8] was 129. The “Population Apoptotic (%)” value [9] was 96%, the “Population Fragmented Nuclei (%)” value [9] was 25% and the “Population Healthy Nuclei (%)” value [9] was 68%. The “Population Hoechst High Intensity Objects (%)” value [9] was 1%, the “Population Membrane Permeable-Phenotype (%)” value [9] was 5% and the “Population Mitochondria Different-Phenotype (%)” value [9] was 3%. The “Population Mitotic Cells (%)” value [9] was 3%, the “Population Normal (%)” value [9] was 98% and the “Population Pyknosed Nuclei (%)” value [9] was 6%. For the same compound, the “Population Tubulin-Different-Phenotype (%)” value [9] was 3%, the “Total Cell Count” value [9] was 411 and the “Population Apoptotic (%)” value [10] was 84%. The “Population Fragmented Nuclei (%)” value [10] was 15%, the “Population Healthy Nuclei (%)” value [10] was 73% and the “Population Hoechst High Intensity Objects (%)” value [10] was 3%. The “Population Membrane Permeable-Phenotype (%)” value [10] was 7%, the “Population Mitochondria Different-Phenotype (%)” value [10] was 5% and the “Population Mitotic Cells (%)” value [10] was 16%. For the same compound, the “Population Normal (%)” value [10] was 97%, the “Population Pyknosed Nuclei (%)” value [10] was 11% and the “Population Tubulin-Different-Phenotype (%)” value [10] was 4%. For the same compound, the “Total Cell Count” value [10] was 233, the “Population Apoptotic (%)” value [11] was 97% and the “Population Fragmented Nuclei (%)” value [11] was 20%. The “Population Healthy Nuclei (%)” value [11] was 70%, the “Population Hoechst High Intensity Objects (%)” value [11] was 1% and the “Population Membrane Permeable-Phenotype (%)” value [11] was 5%. For the same compound, the “Population Mitochondria Different-Phenotype (%)” value [11] was 2%, the “Population Mitotic Cells (%)” value [11] was 2% and the “Population Normal (%)” value [11] was 98%. For the same compound, the “Population Pyknosed Nuclei (%)” value [11] was 9%, the “Population Tubulin-Different-Phenotype (%)” value [11] was 2% and the “Total Cell Count” value [11] was 421. The “Population Apoptotic (%)” value [12] was 89%, the “Population Fragmented Nuclei (%)” value [12] was 16% and the “Population Healthy Nuclei (%)” value [12] was 72%. For the same compound, the “Population Membrane Permeable-Phenotype (%)” value [12] was 7%, the “Population Mitochondria Different-Phenotype (%)” value [12] was 4% and the “Population Mitotic Cells (%)” value [12] was 10%. For the same compound, the “Population Pyknosed Nuclei (%)” value [12] was 10%, the “Population Tubulin-Different-Phenotype (%)” value [12] was 1% and the “Total Cell Count” value [12] was 180.
